According to ChEMBL document CHEMBL4017460, “A Tobramycin Vector Enhances Synergy and Efficacy of Efflux Pump Inhibitors against Multidrug-Resistant Gram-Negative Bacteria” (J Med Chem, 2017):
Calls of active or inactive are those of the source. The calls are words filed in the database; no cut-off is given here.

Key:
[1] = system: Pseudomonas aeruginosa PAO1; assay: Inhibition of RND efflux pump in Pseudomonas aeruginosa PAO1 assessed as potentiation of chloramphenicol-induced antibacterial activity […] by microbroth dilution assay
[2] = system: Pseudomonas aeruginosa; assay: Reduction in flagellum-dependant motility in Pseudomonas aeruginosa PAO1 after 20 hrs by swimming motility test; format: functional
In short: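 PAO1 flagellum-dependent swimming motility on swimming plates containing sub-MIC compound, compared with plates without compound.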

[3] = system: Pseudomonas aeruginosa; assay: Inhibition of RND efflux pump in Pseudomonas aeruginosa isolate P259-96918 assessed as potentiation of minocycline-induced antibacterial activity by measuring fold reduction in minocycline MIC at 8 ug/ml after 18 to 24 hrs by microbroth dilution assay
In short: (§1)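 Checkerboard broth microdilution: antibiotic 2-fold diluted along one axis, adjuvant 2-fold diluted along the other. Overnight culture standardized to 0.5 McFarland in saline, diluted 1:50 in MHB, added to wells, 37 °C for 18 h. MIC is the lowest concentration with no growth. FIC = MIC in combination / MIC alone; FICI = sum of the two FICs; FICI ≤0.5 is synergy.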

[4] = system: Pseudomonas aeruginosa PAO1; assay: Inhibition of RND efflux pump in Pseudomonas aeruginosa PAO1 assessed as potentiation of trimethoprim-induced antibacterial activity […] by microbroth dilution assay
[5] = system: Pseudomonas aeruginosa; assay: Antibacterial activity against Pseudomonas aeruginosa isolate P262-101856 after 18 to 24 hrs by microbroth dilution assay; format: functional; in short: as §1
[6] = system: Pseudomonas aeruginosa; assay: Inhibition of RND efflux pump in Pseudomonas aeruginosa isolate P260-97103 assessed as potentiation of minocycline-induced antibacterial activity by measuring fold reduction in minocycline MIC at 0.25 times antibacterial MIC after 18 to 24 hrs by microbroth dilution assay; in short: as §1
[7] = system: Pseudomonas aeruginosa; assay: Inhibition of RND efflux pump in Pseudomonas aeruginosa isolate 101885 assessed as potentiation of minocycline-induced antibacterial activity by measuring minocycline MIC at 8 ug/ml after 18 to 24 hrs by microbroth dilution assay (reference value: 16 to 32 ug/ml)
In short: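 Absolute minocycline MIC taken from checkerboard broth dilution with a fixed 8 μg/mL adjuvant. Inoculum was a 0.5 McFarland saline suspension diluted 1:50 in MHB, incubated 37 °C for 18 h. MIC is the lowest concentration with no growth.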

[8] = system: Pseudomonas aeruginosa PAO1; assay: Inhibition of RND efflux pump in Pseudomonas aeruginosa PAO1 assessed as potentiation of tigecycline-induced antibacterial activity by measuring fold reduction in tigecycline MIC at 8 ug/ml after 18 to 24 hrs by microbroth dilution assay relative to tigecycline alone; in short: as §1
[9] = system: Pseudomonas aeruginosa; assay: Potentiation of minocycline-induced antibacterial activity against mexAB-oprM deficient Pseudomonas aeruginosa PAO200 after 18 to 24 hrs by microbroth dilution assay; format: functional
[10] = system: Pseudomonas aeruginosa PAO1; assay: Inhibition of RND efflux pump in Pseudomonas aeruginosa PAO1 assessed as potentiation of novobiocin-induced antibacterial activity […] by microbroth dilution assay
[11] = system: Pseudomonas aeruginosa PAO1; assay: Inhibition of RND efflux pump in Pseudomonas aeruginosa PAO1 assessed as potentiation of minocycline-induced antibacterial activity at 8 ug/ml after 18 to 24 hrs by checker board assay
In short: as §1, with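 “in MHB:” for “broth microdilution:”, “test agent” for “adjuvant”, “wells, incubated” for “wells,”, “FIC index” for “FICI”, “both FICs.” for “the two FICs; FICI ≤0.5 is synergy.”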

[12] = system: Pseudomonas aeruginosa; assay: Reduction in flagellum-dependant motility in Pseudomonas aeruginosa PAO1 at sub MIC after 20 hrs in presence of minocycline by swimming motility test; format: functional
[13] = system: Pseudomonas aeruginosa; assay: Potentiation of rifampicin-induced antibacterial activity against Pseudomonas aeruginosa PAO1 […] by microbroth dilution assay; format: functional
[14] = system: Pseudomonas aeruginosa PAO1; assay: Inhibition of RND efflux pump in Pseudomonas aeruginosa PAO1 assessed as potentiation of gentamicin-induced antibacterial activity after 18 to 24 hrs by checker board assay
In short: as §1, with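 “in MHB:” for “broth microdilution:”, “test agent” for “adjuvant”, “wells, incubated” for “wells,”, “FIC index” for “FICI”, “both FICs.” for “the two FICs; FICI ≤0.5 is synergy.”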

[15] = system: Klebsiella pneumoniae; assay: Inhibition of RND efflux pump in Klebsiella pneumoniae isolate 116381 assessed as potentiation of minocycline-induced antibacterial activity at 8 ug/ml after 18 to 24 hrs by microbroth dilution assay
In short: as §1, with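 “in MHB:” for “broth microdilution:”, “test agent” for “adjuvant”, “wells, incubated” for “wells,”, “FIC index” for “FICI”, “both FICs.” for “the two FICs; FICI ≤0.5 is synergy.”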

[16] = system: Enterobacter cloacae; assay: Inhibition of RND efflux pump in Enterobacter cloacae isolate 117029 assessed as potentiation of minocycline-induced antibacterial activity at 8 ug/ml after 18 to 24 hrs by microbroth dilution assay
In short: as §1, with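 “in MHB:” for “broth microdilution:”, “test agent” for “adjuvant”, “wells, incubated” for “wells,”, “FIC index” for “FICI”, “both FICs.” for “the two FICs; FICI ≤0.5 is synergy.”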

[17] = system: Pseudomonas aeruginosa PAO1; assay: Inhibition of RND efflux pump in Pseudomonas aeruginosa PAO1 assessed as potentiation of vancomycin-induced antibacterial activity […] by microbroth dilution assay
[18] = system: Enterobacter cloacae; assay: Antibacterial activity against Enterobacter cloacae isolate 117029 after 18 to 24 hrs by microbroth dilution assay; format: functional
In short: as §1, with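 “in MHB:” for “broth microdilution:”, “test agent” for “adjuvant”, “wells, incubated” for “wells,”, “FIC index” for “FICI”, “both FICs.” for “the two FICs; FICI ≤0.5 is synergy.”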

[19] = system: Pseudomonas aeruginosa; assay: Inhibition of RND efflux pump in colistin-resistant Pseudomonas aeruginosa isolate 101243 assessed as potentiation of minocycline-induced antibacterial activity by measuring fold reduction in minocycline MIC at 8 ug/ml after 18 to 24 hrs by microbroth dilution assay; in short: as §1
[20] = system: Pseudomonas aeruginosa; assay: Inhibition of RND efflux pump in Pseudomonas aeruginosa isolate P260-97103 assessed as potentiation of minocycline-induced antibacterial activity at 0.25 times antibacterial MIC after 18 to 24 hrs by checker board assay
In short: as §1, with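 “in MHB:” for “broth microdilution:”, “test agent” for “adjuvant”, “wells, incubated” for “wells,”, “FIC index” for “FICI”, “both FICs.” for “the two FICs; FICI ≤0.5 is synergy.”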

[21] = system: Pseudomonas aeruginosa; assay: Antibacterial activity against Pseudomonas aeruginosa isolate P259-96918 after 18 to 24 hrs by microbroth dilution assay; format: functional
In short: as §1, with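 “in MHB:” for “broth microdilution:”, “test agent” for “adjuvant”, “wells, incubated” for “wells,”, “FIC index” for “FICI”, “both FICs.” for “the two FICs; FICI ≤0.5 is synergy.”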

[22] = system: Pseudomonas aeruginosa; assay: Antibacterial activity against Pseudomonas aeruginosa isolate P260-97103 after 18 to 24 hrs by microbroth dilution assay; format: functional
In short: as §1, with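 “in MHB:” for “broth microdilution:”, “test agent” for “adjuvant”, “wells, incubated” for “wells,”, “FIC index” for “FICI”, “both FICs.” for “the two FICs; FICI ≤0.5 is synergy.”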

[23] = system: Pseudomonas aeruginosa; assay: Induction of cytoplasmic membrane depolarization in Pseudomonas aeruginosa PAO1 by DiSC3(5) dye based fluorescence assay; format: functional
In short: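 Cytoplasmic membrane depolarization in P. aeruginosa PAO1, monitored by DiSC3(5) fluorescence across a range of compound concentrations. Colistin served as positive control.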

[24] = system: Pseudomonas aeruginosa; assay: Inhibition of RND efflux pump in Pseudomonas aeruginosa isolate 101885 assessed as potentiation of minocycline-induced antibacterial activity at 8 ug/ml after 18 to 24 hrs by checker board assay
In short: as §1, with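 “in MHB:” for “broth microdilution:”, “test agent” for “adjuvant”, “wells, incubated” for “wells,”, “FIC index” for “FICI”, “both FICs.” for “the two FICs; FICI ≤0.5 is synergy.”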

[25] = system: Pseudomonas aeruginosa PAO1; assay: Inhibition of RND efflux pump in Pseudomonas aeruginosa PAO1 assessed as potentiation of erythromycin-induced antibacterial activity […] by microbroth dilution assay
[26] = system: Pseudomonas aeruginosa; assay: Inhibition of RND efflux pump in Pseudomonas aeruginosa isolate 100036 assessed as potentiation of minocycline-induced antibacterial activity at 8 ug/ml after 18 to 24 hrs by checker board assay
In short: as §1, with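 “in MHB:” for “broth microdilution:”, “test agent” for “adjuvant”, “wells, incubated” for “wells,”, “FIC index” for “FICI”, “both FICs.” for “the two FICs; FICI ≤0.5 is synergy.”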

[27] = system: Pseudomonas aeruginosa; assay: Antibacterial activity against Pseudomonas aeruginosa PAO1 after 18 to 24 hrs by microbroth dilution assay; format: functional
In short: as §1, with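 “in MHB:” for “broth microdilution:”, “test agent” for “adjuvant”, “wells, incubated” for “wells,”, “FIC index” for “FICI”, “both FICs.” for “the two FICs; FICI ≤0.5 is synergy.”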

[28] = system: Pseudomonas aeruginosa; assay: Inhibition of RND efflux pump in colistin-resistant Pseudomonas aeruginosa isolate 101243 assessed as potentiation of minocycline-induced antibacterial activity by measuring minocycline MIC at 8 ug/ml after 18 to 24 hrs by microbroth dilution assay (reference value: 32 ug/ml); in short: as §1
[29] = system: Pseudomonas aeruginosa; assay: Inhibition of RND efflux pump in Pseudomonas aeruginosa isolate P262-104354 assessed as potentiation of minocycline-induced antibacterial activity by measuring fold reduction in minocycline MIC at 8 ug/ml after 18 to 24 hrs by microbroth dilution assay; in short: as §1
[30] = system: Pseudomonas aeruginosa; assay: Inhibition of RND efflux pump in Pseudomonas aeruginosa isolate 101885 assessed as potentiation of minocycline-induced antibacterial activity by measuring fold reduction in minocycline MIC at 8 ug/ml after 18 to 24 hrs by microbroth dilution assay; in short: as §1

SMILES	fractional inhibitory concentration index (FICI) [1]	Activity [2]	fold change (FC) [3]	fractional inhibitory concentration index (FICI) [4]	MIC [5]	fold change (FC) [6]	MIC [7]	fold change (FC) [8]	Activity [9]	fractional inhibitory concentration index (FICI) [10]	fractional inhibitory concentration index (FICI) [11]	Activity [12]	fractional inhibitory concentration index (FICI) [13]	fractional inhibitory concentration index (FICI) [14]	fractional inhibitory concentration index (FICI) [15]	fractional inhibitory concentration index (FICI) [16]	fractional inhibitory concentration index (FICI) [17]	MIC [18]	fold change (FC) [19]	fractional inhibitory concentration index (FICI) [20]	other results
Cl.Cl.Cl.Cl.Cl.Cl.Cl.NC[C@H]1O[C@H](O[C@H]2[C@H](OCCCCCCCCCCCCN3CCN(Cc4cccc5ccccc45)CC3)[C@@H](O[C@H]3O[C@H](CO)[C@@H](O)[C@H](N)[C@H]3O)[C@H](N)C[C@@H]2N)[C@H](N)C[C@@H]1O	< 0.1	Dose-dependent effect	8 to 256	< 0.1	64 µg/mL	8 to 256	0.5 µg/mL	8 to 64	inactive	< 0.1	0.19	Active	<0.05	> 1.5	0.13 to 0.38	0.03 to 0.16	< 0.15	> 32 µg/mL	8 to 256	0.25	MIC [21]: > 1020 µg/mL; MIC [22]: 2 µg/mL; Activity [23]: Dose-dependent effect; fractional inhibitory concentration index (FICI) [24]: 0.05; fractional inhibitory concentration index (FICI) [25]: < 0.2; fractional inhibitory concentration index (FICI) [26]: 0.02; MIC [27]: 64 µg/mL; MIC [28]: 1 µg/mL; fold change (FC) [29]: 8 to 256; fold change (FC) [30]: 8 to 256
Cl.Cl.Cl.Cl.Cl.Cl.NC[C@H]1O[C@H](O[C@H]2[C@H](OCCCCCCCCCCCCN3CC[C@@H](c4ccc(F)cc4)[C@H](COc4ccc5c(c4)OCO5)C3)[C@@H](O[C@H]3O[C@H](CO)[C@@H](O)[C@H](N)[C@H]3O)[C@H](N)C[C@@H]2N)[C@H](N)C[C@@H]1O	< 0.1	Dose-dependent effect	8 to 256	< 0.1	32 µg/mL	8 to 256	1 µg/mL	8 to 64	inactive	< 0.1	0.19	Active	<0.05	> 1.5	0.25 to 0.38	0.02 to 0.14	< 0.15	> 32 µg/mL	8 to 256	0.19	MIC [21]: > 512 µg/mL; MIC [22]: 8 µg/mL; Activity [23]: Dose-dependent effect; fractional inhibitory concentration index (FICI) [24]: 0.13; fractional inhibitory concentration index (FICI) [25]: < 0.2; fractional inhibitory concentration index (FICI) [26]: 0.05; MIC [27]: 32 µg/mL; MIC [28]: 1 µg/mL; fold change (FC) [29]: 8 to 256; fold change (FC) [30]: 8 to 256
